Calls of active or inactive are those of the source. The calls are words filed in the database; no cut-off is given here.
Key:
[1] = biological target: SKBr3 (Homo sapiens); assay: Antiproliferative activity against human SKBr3 cells
[2] = test system: MCF7; assay: Antiproliferative activity against human MCF7 cells; format: functional, cell-based
Outline: (§1)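 Cell growth inhibition with values in µM, reported as mean ± standard deviation from at least two separate experiments, each run in triplicate.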

[3] = test system: SK-BR-3; assay: Antiproliferative activity against human SKBR3 cells; format: functional, cell-based
Outline: as §1

[4] = biological target: T1, Heat shock protein HSP90 (Homo sapiens, UniProt P07900+P08238); assay: Inhibition of Hsp90 (unknown origin); format: protein assay
[5] = biological target: T1, Heat shock protein HSP90; assay: Inhibition of Hsp90 in human MCF7 cells assessed as Akt degradation after 24 hrs by Western blot analysis; format: cell-based
Outline: (§2)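 MCF-7 cells treated across a range of concentrations (in µM). Cell lysates were analysed by western blot for the Hsp90-dependent client proteins Her2, Raf and Akt. Geldanamycin (500 nM) served as positive control and DMSO as negative control.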

[6] = biological target: T1, Heat shock protein HSP90; assay: Inhibition of Hsp90 in human MCF7 cells assessed as Raf degradation after 24 hrs by Western blot analysis; format: cell-based
Outline: as §2

[7] = test system: MCF7; assay: Effect on Hsp90 level in human MCF7 cells after 24 hrs by Western blot analysis; format: functional, cell-based
[8] = biological target: T1, Heat shock protein HSP90; assay: Inhibition of Hsp90 in human MCF7 cells assessed as Her2 degradation after 24 hrs by Western blot analysis; format: cell-based
Outline: as §2

Row | SMILES | IC50 [1] [nM] | IC50 [2] [nM] | IC50 [3] [nM] | other results
1 | Cc1ccc(NC(=O)Nc2cc3ccc(OC4CCN(C)CC4)c(C)c3oc2=O)cc1C | 310 | – | – | –
2 | COc1ccc(C(=O)Nc2cc3ccc(OC4CCN(C)CC4)c(C)c3oc2=O)cc1-c1cccc(O)c1 | – | 380 | 310 | IC50 [4]: 310 nM
3 | C=CCc1cc(C(=O)Nc2cc3ccc(OC4CCN(C)CC4)c(C)c3oc2=O)ccc1OC(C)=O | – | 2000 | 2260 | –
4 | Cc1c(OC2CCN(C)CC2)ccc2cc(NC(=O)c3ccc(O)c(Cl)c3)c(=O)oc12 | – | 1480 | 2300 | –
5 | COc1ccc(C(=O)Nc2cc3ccc(OC4CCN(C)CC4)c(C)c3oc2=O)cc1-c1cccc(OC(C)=O)c1 | – | 360 | 290 | –
6 | Cc1c(OC2CCN(C)CC2)ccc2cc(NC(=O)c3ccc4c(c3)CCC(C)(C)O4)c(=O)oc12 | – | 5010 | 3460 | –
7 | Cc1ccc(NC(=O)Nc2cc3ccc(OC4CCN(C)CC4)c(C)c3oc2=O)cc1 | 270 | – | – | –
8 | COc1cccc(-c2cc(C(=O)Nc3cc4ccc(OC5CCN(C)CC5)c(C)c4oc3=O)ccc2OC)c1 | 1340 | – | – | –
9 | COc1cccc(-c2cc(C(=O)Nc3cc4ccc(O[C@@H]5OC(C)(C)[C@H](OC)[C@@H](O)[C@H]5O)c(C)c4oc3=O)ccc2OC)c1 | 7500 | – | – | –
10 | CCCCOc1ccc(C(=O)Nc2cc3ccc(OC4CCN(C)CC4)c(C)c3oc2=O)cc1CC=C(C)C | – | 1440 | 1400 | –
11 | Cc1c(OCCC2CCCCN2)ccc2cc(NC(=O)Nc3ccc(Cl)cc3)c(=O)oc12 (centres undefined) | 210 | – | – | –
12 | CO[C@@H]1[C@@H](O)[C@@H](O)[C@H](Oc2ccc3cc(NC(=O)c4ccc(O)c(CC=C(C)C)c4)c(=O)oc3c2C)OC1(C)C | 10900 | – | – | –
13 | COc1cccc(-c2cc(C(=O)Nc3cc4ccc(OC5CCN(C)CC5)c(C)c4oc3=O)ccc2OC(C)=O)c1 | – | 910 | 920 | –
14 | COc1ccc(C(=O)Nc2cc3ccc(O[C@@H]4OC(C)(C)[C@H](OC)[C@@H](O)[C@H]4O)c(C)c3oc2=O)cc1-c1cccc(O)c1 | 2900 | – | – | –
15 | Cc1c(OC2CCN(C)CC2)ccc2cc(NC(=O)c3ccc(O)c(CCC(C)C)c3)c(=O)oc12 | – | 1250 | 600 | –
16 | CC(C)=CCc1cccc(C(=O)Nc2cc3ccc(OC4CCN(C)CC4)c(C)c3oc2=O)c1 | – | 2100 | 1680 | –
17 | Cc1c(OC2CCN(C)CC2)ccc2cc(NC(=O)c3ccccc3)c(=O)oc12 | – | 11700 | 11500 | –
18 | C#CCOc1ccc(C(=O)Nc2cc3ccc(OC4CCN(C)CC4)c(C)c3oc2=O)cc1CC=C(C)C | – | 1120 | 1400 | –
19 | CC(C)=CCc1cc(C(=O)Nc2cc3ccc(OC4CCN(C)CC4)c(C)c3oc2=O)ccc1OC1CCN(C)CC1 | – | 470 | 210 | –
20 | CC(=O)Oc1ccc(C(=O)Nc2cc3ccc(OC4CCN(C)CC4)c(C)c3oc2=O)cc1Cl | – | 1610 | 3500 | –
21 | CC(=O)Oc1ccc(C(=O)Nc2cc3ccc(OC4CCN(C)CC4)c(C)c3oc2=O)cc1 | – | 1620 | 1670 | –
22 | Cc1c(OC2CCN(C)CC2)ccc2cc(NC(=O)c3ccc(O)cc3)c(=O)oc12 | – | 1430 | 840 | –
23 | COc1ccc(C(=O)Nc2cc3ccc(OC4CCN(C)CC4)c(C)c3oc2=O)cc1CC=C(C)C | – | 1580 | 1410 | –
24 | COc1cccc(-c2cc(C(=O)Nc3cc4ccc(O[C@@H]5OC(C)(C)[C@H](OC)[C@@H](O)[C@H]5O)c(OC)c4oc3=O)ccc2OC)c1 | 13900 | – | – | –
25 | COc1cccc(-c2cc(C(=O)Nc3cc4ccc(OC5CCN(C)CC5)c(C)c4oc3=O)ccc2O)c1 | – | 810 | 860 | –
26 | CC(C)=CCc1cc(C(=O)Nc2cc3ccc(OC4CCN(C)CC4)c(C)c3oc2=O)ccc1OCCN(C)C | – | 720 | 330 | –
27 | CC(C)=CCc1cc(C(=O)Nc2cc3ccc(OC4CCN(C)CC4)c(C)c3oc2=O)ccc1OCCCN(C)C | – | 460 | 250 | inhibition [5]: Dose-dependent effect; inhibition [6]: Dose-dependent effect; Activity [7]: inactive; inhibition [8]: Dose-dependent effect
28 | C=CCc1cc(C(=O)Nc2cc3ccc(OC4CCN(C)CC4)c(C)c3oc2=O)ccc1O | – | 2170 | 2430 | –
29 | Cc1c(OC2CCN(C)CC2)ccc2cc(NC(=O)Nc3ccc(Cl)cc3)c(=O)oc12 | 170 | – | – | –

From ChEMBL document CHEMBL2321658 (ACS Med Chem Lett, 2013)
